Compound activity from PubChem.
Hits are enriched below; roughly 2.9% of the tested compounds scored in any of these assays.
TRPC4 act: activators of mouse TRPC4 channel, primary screen, Fluo4 calcium, HEK293 TRPC4beta/mu-opioid cells. Short transient receptor potential channel 4 (Mus musculus), Q9QUQ5. B-score at 10 µM. 0.49% of 310,000 active. Fluo4 calcium fluorescence; hits give high values. AID 2237, 2010;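 active means B-score above 5 SD of library B-scores, and initial fluorescence ratio not above library mean plus 5 SD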;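 further: positive B-score marks a calcium rise read as TRPC4 activation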
Target sequence (Q9QUQ5 whole entry, looked up): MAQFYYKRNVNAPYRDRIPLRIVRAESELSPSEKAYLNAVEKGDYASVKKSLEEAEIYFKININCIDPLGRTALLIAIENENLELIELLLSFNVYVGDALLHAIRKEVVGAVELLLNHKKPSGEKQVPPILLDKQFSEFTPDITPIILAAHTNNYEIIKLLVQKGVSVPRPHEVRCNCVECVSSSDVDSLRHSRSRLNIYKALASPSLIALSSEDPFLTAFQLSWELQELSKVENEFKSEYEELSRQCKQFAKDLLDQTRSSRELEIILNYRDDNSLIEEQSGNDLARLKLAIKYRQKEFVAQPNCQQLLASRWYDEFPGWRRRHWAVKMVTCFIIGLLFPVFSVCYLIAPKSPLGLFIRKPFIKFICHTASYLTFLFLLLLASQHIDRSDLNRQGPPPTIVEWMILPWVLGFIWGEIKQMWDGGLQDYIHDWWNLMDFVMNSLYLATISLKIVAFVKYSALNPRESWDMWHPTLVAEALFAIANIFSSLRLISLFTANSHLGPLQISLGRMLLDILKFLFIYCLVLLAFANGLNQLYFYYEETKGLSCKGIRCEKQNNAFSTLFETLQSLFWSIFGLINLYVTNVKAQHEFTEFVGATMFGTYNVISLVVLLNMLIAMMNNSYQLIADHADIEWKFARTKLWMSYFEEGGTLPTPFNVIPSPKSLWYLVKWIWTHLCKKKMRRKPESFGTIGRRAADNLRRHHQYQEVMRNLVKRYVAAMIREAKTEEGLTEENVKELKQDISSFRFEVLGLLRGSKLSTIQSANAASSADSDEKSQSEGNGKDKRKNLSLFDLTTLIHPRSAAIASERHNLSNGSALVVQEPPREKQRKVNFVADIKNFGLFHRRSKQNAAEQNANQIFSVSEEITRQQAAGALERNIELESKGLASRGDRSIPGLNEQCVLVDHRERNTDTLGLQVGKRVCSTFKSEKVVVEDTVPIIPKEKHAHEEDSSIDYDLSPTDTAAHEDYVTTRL
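System: HEK293 cells stably co-expressing mouse TRPC4beta and mu-opioid receptor; Schedule: Fluo4 dye loading 45 min at room temperature, 110 s recording; Detection: Fluo4 fluorescence, kinetic; Evaluation: B-scored integrated calcium fluorescence ratio; Controls: buffer (low) and maximal DAMGO (high).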
TRPC6 inh: mouse TRPC6 channel inhibitors, primary screen, cell-based, HEK293, membrane potential dye | Short transient receptor potential channel 6 (Mus musculus), Q61143 | ACh-evoked depolarization; hits give low values | B-score at 10 µM | 1.1% of 310,000 active | AID 2553, 2010;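 active means B-score under library mean minus 3 SD, initial fluorescence not abnormally high, positive integrated signal ratio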;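 further: B-score derived from integrated fluorescence ratio over the kinetic read; more negative B-score means stronger inhibition of depolarization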
TRPC6 act: mouse TRPC6 channel activators, primary screen, cell-based, HEK293, membrane potential dye. Short transient receptor potential channel 6 (Mus musculus), Q61143. HEK293-TRPC6 membrane potential dye fluorescence; hits give high values. B-score at 10 µM. 0.13% of 310,000 active;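 active means B-score of the integrated fluorescence ratio above library mean plus 3 SD, and starting fluorescence ratio within library mean plus 5 SD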;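 further: higher score means more depolarization so channel activation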
Kir21 block: inhibitors of mouse Kir2.1 inward-rectifier potassium channel; Inward rectifier potassium channel 2 (Mus musculus), P35561; HEK293-Kir2.1, FluxOR thallium flux fluorescence; hits give low values; B-score at 10 µM; 0.85% of 310,000 active;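 active means fluorescence ratio B-score at or below minus 3 SD of library scores, with starting-brightness B-score within 2 SD, cut at about -4.2 in these data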;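 further: channel flux triggered by added potassium and thallium sulfate stimulus; B-score of peak minus minimum fluorescence over baseline after thallium stimulus; more negative B-score means stronger Kir2.1 block with less thallium influx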
TRPC4 block: inhibitors of mouse TRPC4 channel, primary screen, Fluo4 calcium, HEK293 TRPC4beta/mu-opioid cells. Short transient receptor potential channel 4 (Mus musculus), Q9QUQ5. DAMGO-evoked Fluo4 calcium flux; hits give low values. B-score at 10 µM. 0.39% of 300,000 active. AID 2247, 2010;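 active means B-score over 3 SD under the library average, no early fluorescence shift, positive overall ratio signal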
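System: stable TRPC4beta/mu-opioid receptor HEK293 cells; Dosing: single-point compound dosing; Measured by: Fluo4 Ca2+ flux fluorescence; Read-out basis: per-well B score of integrated baseline-normalized Fluo4 ratio.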
TRPC4 potent: positive allosteric modulators of TRPC4, primary screen, cell-based, mouse TRPC4beta, HEK293 mu-opioid, Fluo-4 calcium; DAMGO EC20, Fluo-4 Ca2+ flux; hits give high values; B-score at 10 µM; 0.42% of 310,000 active;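 active means B-score of calcium response area above 5 SD of library B-scores, with initial fluorescence ratio within 5 SD of library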;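 further: B-score of integrated fluorescence ratio over time as area under calcium response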
TRPC4 spec 2: second selectivity test of TRPC6 inhibitors: effect on mouse TRPC4. 42% of 920 active. inhibition, % at 10 µM. HEK293 TRPC4/MOR, membrane potential dye fluorescence; channel activated by saturating DAMGO dose. shares compounds with TRPC6 inh;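 active means compounds whose fluorescence signal differed from control wells by over 3 SD, either direction, in both duplicate plates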
TRPC4 spec: mouse TRPC4 modulation by TRPC6 hits, confirmation, selectivity assay for TRPC6 inhibitor project, cell-based, HEK293 TRPC4/mu-opioid, membrane potential dye | membrane potential fluorescence | activity change, negative = inhibition, % at 10 µM | 61% of 920 active | AID 2777, 2010 | shares compounds with TRPC6 inh;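 active means rise or fall in signal beyond 3 SD of buffer-only wells in both replicate plates, either sign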;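 further: integrated kinetic ratio of fluorescence range over baseline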
HEK293 MPD ctr 2-1: nonspecific membrane potential effects, parental HEK293, confirmation, counter-screen for TRPC6 inhibitor project, cell-based, second counter screen; shares compounds with TRPC6 inh; parental HEK293 membrane potential dye fluorescence; maximal acetylcholine challenge after compound addition; signal change vs control, % at 10 µM; 31% of 920 active;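 active means membrane potential signal moving either way by over 3 SD of the maximum-effect control, in both duplicate plates, meaning non-specific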
HEK293 MPD ctr-1: membrane potential modulation in parental HEK293, confirmation, counter-screen for TRPC6 inhibitor project, cell-based. shares compounds with TRPC6 inh. parental HEK293 membrane potential dye fluorescence. 60% of 920 active. AID 2780, 2010. membrane potential signal change, % at 10 µM;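 active means membrane potential signal shifting up or down by more than 3 SD of buffer-only wells, on both duplicate plates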
HEK293 MPD ctr-2: parental HEK293 membrane potential modulation, confirmation, counter-screen for TRPC6 modulator project, cell-based. membrane potential signal change, % at 10 µM. AID 488924, 2010. shares compounds with TRPC6 inh. membrane potential dye fluorescence. 51% of 2,400 active;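 active means membrane potential signal moves up or down beyond 5 SD from buffer-only wells, on both duplicate plates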
HEK293 MPD ctr 2-2: second counter-screen for TRPC6 modulators: effect in parental HEK293 cells; shares compounds with TRPC6 inh; membrane potential dye fluorescence; after compound, maximal acetylcholine stimulation; inhibition, % at 10 µM; 14% of 2,400 active; AID 488926;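 active means membrane potential signal drops by more than 5 SD from the mean control signal, in both duplicate plates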;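 further: plate controls were acetylcholine ECmax control wells for no effect and buffer only wells for full effect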
TRPC4/MOR mod: TRPC4 modulation by TRPC6 hit compounds, confirmation, selectivity assay for TRPC6 modulator project, cell-based, HEK293 TRPC4/mu-opioid, membrane potential dye, mouse. shares compounds with TRPC6 inh. membrane potential fluorescence. percent change from control (negative = decrease, positive = increase), % at 10 µM. 69% of 2,400 active;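 active means membrane potential signal moved up or down beyond 5 SD of buffer control wells, in both duplicate plates, actives on both sides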;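 further: plate controls were assay buffer wells for no effect and DAMGO maximal-effect wells for full effect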
TRPC4 ctr inh 2: second selectivity test of TRPC6 modulators against mouse TRPC4. shares compounds with TRPC6 inh. HEK293 TRPC4/mu-opioid, membrane potential dye fluorescence; stimulated with maximal-effect DAMGO. inhibition, % at 10 µM. 55% of 2,400 active. AID 488928;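 active means drop in membrane potential signal beyond 5 SD of the control wells in both duplicate plates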;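 further: TRPC4 counter screen for TRPC6 hits run under conditions tuned for TRPC6 not TRPC4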
TRPC6 inh conf: mouse TRPC6 channel inhibitors, confirmation, HEK293 cells, membrane potential dye, duplicate; shares compounds with TRPC6 inh; ACh-evoked depolarization; inhibition, % at 10 µM; 43% of 3,300 active;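 active means fluorescence ratio falls more than 5 SD below the full-stimulation control mean, in both duplicate runs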;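 further: integrated fluorescence ratio of peak minus minimum over baseline after agonist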
TRPC6 act confirm: mouse TRPC6 channel activators, confirmation, HEK293 cells, membrane potential dye, duplicate; shares compounds with TRPC6 inh; HEK293-TRPC6 membrane potential dye fluorescence, FDSS; activation, % at 10 µM; 11% of 2,800 active; AID 488961, 2010;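 active means ratio signal rise beyond 5 SD above unstimulated control wells' mean, seen in both duplicate runs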;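 further: plate controls were buffer EC0 wells for no effect and acetylcholine ECmax response for full effect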
Active calls of the source: *; i = inactive; / = no result given.

SMILES	TRPC4 act	TRPC6 inh	TRPC6 act	Kir21 block	TRPC4 block	TRPC4 potent	TRPC6 inh conf	TRPC6 act confirm	others
Cc1ccc(S(=O)(=O)NCCNc2ccc([N+](=O)[O-])cc2C(F)(F)F)cc1	i	i	i	-1.4	i	i	/	/
COC(=O)N1C(=O)[C@@](c2ccccc2)(C2CCCCC2)N1C(=O)OC	i	i	i	-0.18	i	i	/	/
CCN(CC)CCCN(C(=O)c1ccc(Br)cc1)c1nc(-c2ccc(OC)cc2)cs1	i	-6.2*	i	-3.8	i	i	53%*	i	HEK293 MPD ctr-2=i;HEK293 MPD ctr 2-2=i;TRPC4/MOR mod=i;TRPC4 ctr inh 2=72%*
Cc1c(NC(=O)C(C)OC(=O)COc2ccc(C#N)cc2)c(=O)n(-c2ccccc2)n1C (stereo not drawn)	i	i	i	0.62	i	i	/	/
Cc1cc(NC(=O)CSc2ccc3nnc(-c4cccs4)n3n2)no1	i	-5.3*	i	-0.9	i	i	i	i	HEK293 MPD ctr-2=-159%*;HEK293 MPD ctr 2-2=i;TRPC4/MOR mod=-36%*;TRPC4 ctr inh 2=i
Cc1ccc(-c2nc(NCc3ccco3)c3ccccc3n2)cc1	i	i	i	0.27	i	i	/	/
CCN(CC)CCCN(C(=O)c1cccc(C)c1)c1nc(-c2ccc(OC)cc2)cs1	i	-6.1*	i	0.1	i	i	83%*	i	HEK293 MPD ctr-2=i;HEK293 MPD ctr 2-2=i;TRPC4/MOR mod=-14%*;TRPC4 ctr inh 2=86%*
Cc1cccc(OCC(=O)Nc2nccs2)c1C	i	i	i	3	i	i	/	/
COc1ccc(-c2cc(C)no2)cc1S(=O)(=O)NCCCN1CCN(c2ccccc2)CC1	i	i	i	0.5	i	i	/	/
CCOC(=O)N1CCc2c(sc(NC(=O)CN3CCN(C)CC3)c2C(=O)Nc2ccccc2)C1	i	-5.3*	i	1.2	i	i	i	i	HEK293 MPD ctr-2=-83%*;HEK293 MPD ctr 2-2=i;TRPC4/MOR mod=-24%*;TRPC4 ctr inh 2=46%*
COc1ccc(OCc2cc(C(=O)NCc3nc(C)cs3)no2)c(Cl)c1	i	i	i	0.42	i	i	/	/
O=C(Cc1ccc(NC2=NC3CS(=O)(=O)CC3S2)cc1)NCCc1ccccc1 (stereo not drawn)	i	i	i	0	i	i	/	/
N#CC1=C(N)Oc2cc(N)ccc2C1c1ccc(Cl)cc1 (stereo not drawn)	i	i	12*	0.09	i	i	i	i	HEK293 MPD ctr-2=i;HEK293 MPD ctr 2-2=i;TRPC4/MOR mod=i;TRPC4 ctr inh 2=i
Cc1ccccc1C(=O)Nc1c2c(nc3ccccc13)CCCC2	i	i	i	-1.3	i	i	/	/
CC1CCCN(CCCNC(=O)c2ccc3c(c2)N(Cc2ccc(F)cc2)C(=O)c2ccccc2S3=O)C1 (stereo not drawn)	55*	-5.1*	i	-2.1	i	i	57%*	i	HEK293 MPD ctr-2=i;HEK293 MPD ctr 2-2=i;TRPC4/MOR mod=i;TRPC4 ctr inh 2=77%*
CCCN1C(=O)/C(=C/c2ccncc2)SC1=S	i	i	i	0.7	i	i	/	/
Brc1ccc(-c2c[n+]3c(n2-c2ccccc2)SCC3)cc1	i	-7.2*	i	-0.71	i	i	i	i	TRPC4 spec 2=i;TRPC4 spec=-15%*;HEK293 MPD ctr 2-1=-20%*;HEK293 MPD ctr-1=-228%*
Cc1ccc(C(=O)N/C(=C\c2cccs2)C(=O)NCCc2c[nH]c3ccccc23)cc1	i	i	i	-1	i	i	/	/
OC(C#CCN1CCCC1)(c1ccccc1)c1cccnc1 (stereo not drawn)	i	-6.1*	i	-0.41	i	i	82%*	i	HEK293 MPD ctr-2=i;HEK293 MPD ctr 2-2=69%*;TRPC4/MOR mod=i;TRPC4 ctr inh 2=i
Cc1cc(N)c2cc(NC(=O)/C=C/c3ccccc3Cl)ccc2n1	i	-5.5*	i	1.3	i	i	i	i	HEK293 MPD ctr-2=i;HEK293 MPD ctr 2-2=i;TRPC4/MOR mod=i;TRPC4 ctr inh 2=i
COc1cc(CCCN2C(=O)C(=O)NC[C@@H]2CC2CCCCC2)cc(OC)c1OC	i	i	i	-2.1	i	i	/	/
CN(C)c1ccc(/C=C2\SC(N3CCCCC3)=NC2=O)cc1	i	-5.3*	i	-2.5	i	i	i	/	HEK293 MPD ctr-2=396%*;HEK293 MPD ctr 2-2=i;TRPC4/MOR mod=34%*;TRPC4 ctr inh 2=i
